From ChEMBL document CHEMBL1155099, “Natural products in parallel synthesis: triazole libraries of nonactic acid” (2008)
Calls of active or inactive are those of the source.

Key:
Type in all cases: functional, organism-based
[1] = system: Candida albicans; assay: Antifungal activity against Candida albicans at 1 mM by almar blue dye reduction assay
How it was run: (§1)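 Single-point primary screen at 1 mM using Alamar Blue dye reduction as the growth read-out.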

[2] = system: Bacillus anthracis; assay: Antibacterial activity against Bacillus anthracis at 1mM by almar blue dye reduction assay
[3] = system: Cryptococcus neoformans; assay: Antifungal activity against Cryptococcus neoformans at 1 mM by almar blue dye reduction assay; how it was run: as §1
[4] = system: Saccharomyces cerevisiae; assay: Antifungal activity against Saccharomyces cerevisiae at 1 mM by almar blue dye reduction assay; how it was run: as §1
[5] = system: Staphylococcus aureus; assay: Antibacterial activity against Staphylococcus aureus at 1 mM by almar blue dye reduction assay; how it was run: as §1
[6] = system: Pseudomonas aeruginosa; assay: Antibacterial activity against Pseudomonas aeruginosa at 1 mM by almar blue dye reduction assay; how it was run: as §1
[7] = system: Bacillus cereus; assay: Antibacterial activity against Bacillus cereus at 1 mM by almar blue dye reduction assay; how it was run: as §1
[8] = system: Bacillus subtilis; assay: Antibacterial activity against Bacillus subtilis at 1 mM by almar blue dye reduction assay; how it was run: as §1
[9] = system: Escherichia coli; assay: Antibacterial activity against Escherichia coli at 1 mM by almar blue dye reduction assay; how it was run: as §1

Measured: Activity

C[C@H](C[C@@H]1CC[C@H]([C@@H](C)C(=O)N2CCCC2)O1)n1cc(C#CCOc2ccc(Br)cc2)nn1
inactive: all assays above

CC(C)NC(=O)[C@H](C)[C@H]1CC[C@@H](C[C@@H](C)n2cc(C#CCN3CCC(c4ccccc4)CC3)nn2)O1
inactive: all assays above

C[C@H](C[C@@H]1CC[C@H]([C@@H](C)C(=O)N2CCN(CC3CCCO3)CC2)O1)n1cc(C#CC2=CCCCC2)nn1 (stereo partly specified)
inactive: all assays above

CCCCN(CC#Cc1cn([C@H](C)C[C@@H]2CC[C@H]([C@@H](C)C(=O)N(CC)CC)O2)nn1)CCCC
inactive: all assays above

C[C@H](C[C@@H]1CC[C@H]([C@@H](C)C(=O)N2CCN(CC3CCCO3)CC2)O1)n1cc(C#CCN2CCN(c3ccccc3)CC2)nn1 (stereo partly specified)
inactive: all assays above

C[C@H](C[C@@H]1CC[C@H]([C@@H](C)C(=O)N(C)Cc2ccccc2)O1)n1cc(C#CCOc2ccccc2)nn1
inactive: all assays above

C[C@H](C[C@@H]1CC[C@H]([C@@H](C)C(=O)N2CCN(CC3CCCO3)CC2)O1)n1cc(C#CCOc2ccccc2)nn1 (stereo partly specified)
inactive: all assays above

C[C@H](C[C@@H]1CC[C@H]([C@@H](C)C(=O)N(C)Cc2ccccc2)O1)n1cc(C#Cc2ccccc2[N+](=O)[O-])nn1
inactive: all assays above

C[C@H](C[C@@H]1CC[C@H]([C@@H](C)C(=O)N2CCN(CC3CCCO3)CC2)O1)n1cc(C#Cc2ccccc2[N+](=O)[O-])nn1 (stereo partly specified)
inactive: all assays above
